Several values for one entry are separate records, joined by “and”; a condition that tells them apart may be missing. Identical values can stand only once. Activity calls are given as the source filed them.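 Rule for the calls: active = fitted AC50 at or below twice the top valid tested dose for that sample, with falling signal; inconclusive = flat curve with 30 to 70% inhibition, or poor fit; inactive = the rest.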
tested on: not listed separately; assay: growth inhibition of C. albicans CaCi-17, confirmation, retest at dose, dry powder, set 2 (AID 623897); settings: C. albicans CaCi-17 growth, Alamar Blue fluorescence, 48 h; at 26 µM (top of the series)
Procedure, shortened: (§1)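 Medium: MOPS-buffered RPMI 1640 plus uridine, glucose; schedule: 48 h static growth at 37 °C, then 2 h Alamar Blue; signal: Alamar Blue fluorescence; controls: amphotericin B 10 µM as positive control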

Q: Which activity change, negative = inhibition does the source give for `CCOC(=O)N1C(=S)NC(=O)C12CCCCC2` here?
A: 8.62% (inactive)

Q: Which activity change, negative = inhibition does the source give for `Cc1ccc(N2C(=S)NC(=O)C2(C)C)cc1` here?
A: 2.64% (inactive)

Q: For `Cc1ccc(N2C(=O)C(=O)NC2=S)cc1`, which activity change, negative = inhibition is on record?
A: 5.65% (inactive)

Q: Which activity change, negative = inhibition does the source give for `O=C1NC(=S)NC12CCCCC2` here?
A: 2.58% (inactive)

Q: For `CCOC(=O)N1C(=O)C2(CCC2)N(c2ccc(C)cc2)C1=S`, which activity change, negative = inhibition is on record?
A: 13.1% (inactive)

Q: For `Cc1ccc(N2C(=S)N(S(C)(=O)=O)C(=O)C23CCCCC3)cc1`, which activity change, negative = inhibition is on record?
A: 3.7% (inactive)

Q: With `CCOC(=O)N1C(=O)C(C)(C)N(c2ccc(C)cc2)C1=S` as the molecule, how does the activity change, negative = inhibition read?
A: 11.1% (inactive)

Q: With `CCOC(=O)N1C(=O)C2(CCCCC2)N(C(C)C)C1=S` as the molecule, how does the activity change, negative = inhibition read?
A: -6.94% (inactive)

Q: For `Cc1ccc(N2C(=O)C3(CCCCC3)NC2=S)cc1`, which activity change, negative = inhibition is on record?
A: 5.29% (inactive)

Q: Which activity change, negative = inhibition does the source give for `CCCOC(=O)N1C(=O)C2(CCCCC2)N(c2ccc(C)cc2)C1=S` here?
A: 17.3% (inactive)

Q: With `CCOC(=O)N1C(=O)C2(CCCCC2)N(c2ccc(CC)cc2)C1=S` as the molecule, how does the activity change, negative = inhibition read?
A: -31.8% (inactive)

Q: With `CCCCN1C(=O)N(c2ccc(C)cc2)C2(CCCCC2)C1=O` as the molecule, how does the activity change, negative = inhibition read?
A: 9.41% (inactive)

Q: Which activity change, negative = inhibition does the source give for `CCOC(=O)N1C(=S)N(c2ccc(C)cc2)C(=O)C12CCCCC2` here?
A: 3.4% (inactive)

Q: With `Cc1ccc(N2C(=S)N(C)C(=O)C23CCCCC3)cc1` as the molecule, how does the activity change, negative = inhibition read?
A: -21% (inactive)

Q: With `Cc1ccc(N2C(=S)N(C(=O)OCc3ccccc3)C(=O)C23CCCCC3)cc1` as the molecule, how does the activity change, negative = inhibition read?
A: 5.07% (inactive)

Q: With `CCOC(=O)N1C(=O)C2(CCOCC2)N(c2ccc(C)cc2)C1=S` as the molecule, how does the activity change, negative = inhibition read?
A: 0.474% (inactive)

Q: Which activity change, negative = inhibition does the source give for `CCCc1ccc(N2C(=S)N(C(=O)OCC)C(=O)C23CCCCC3)cc1` here?
A: -11.5% (inactive)

Q: With `Cc1ccc(N2C(=S)NC(=O)C23CCCC3)cc1` as the molecule, how does the activity change, negative = inhibition read?
A: 4.84% (inactive)

Q: For `CCOC(=O)N1C(=O)C2(CCCCC2)NC1=S`, which activity change, negative = inhibition is on record?
A: -0.208% (inactive)

Q: With `Cc1ccc(N2C(=S)NC(=O)C23CCCCC3)cc1` as the molecule, how does the activity change, negative = inhibition read?
A: -4.65% (inactive)

Q: Which activity change, negative = inhibition does the source give for `Cc1ccc(N2C(=O)N(C)C(=O)C23CCCCC3)cc1` here?
A: 0.531% (inactive)

Q: For `Cc1ccc(N2CC(=O)NC2=O)cc1`, which activity change, negative = inhibition is on record?
A: -8.61% (inactive)

Q: With `Cc1ccc(N2C(=O)NC(=O)C23CCCCC3)cc1` as the molecule, how does the activity change, negative = inhibition read?
A: 5.65% (inactive)

Q: With `Cc1ccc(N2C(=S)N(C(=O)OC(C)C)C(=O)C23CCCCC3)cc1` as the molecule, how does the activity change, negative = inhibition read?
A: 7.31% (inactive)

Q: With `O=C1NC(=S)N(c2ccc(F)cc2)C12CCCCC2` as the molecule, how does the activity change, negative = inhibition read?
A: -18.2% (inactive)

Q: For `Cc1ccc(N2C(=S)N(C(=O)Oc3ccccc3)C(=O)C23CCCCC3)cc1`, which activity change, negative = inhibition is on record?
A: 1.41% (inactive)

Q: Which activity change, negative = inhibition does the source give for `CCOC(=O)N1C(=O)C2(CCCCC2)N(c2ccc(C(C)C)cc2)C1=S` here?
A: 8.52% (inactive)

Q: Which activity change, negative = inhibition does the source give for `CCOC(=O)N1C(=S)N(c2ccc(C)cc2)C2(CCCCC2)C1=NCc1ccccc1` here?
A: 5.9% (inactive)

Q: For `CCCCN1C(=O)C2(CCCCC2)N(c2ccc(C)cc2)C1=S`, which activity change, negative = inhibition is on record?
A: -7.78% (inactive)

Q: With `CCOC(=O)N1C(=O)C2(CCCC2)N(c2ccc(C)cc2)C1=S` as the molecule, how does the activity change, negative = inhibition read?
A: 1.68% (inactive)

Q: With `CCCC(=O)N1C(=O)C2(CCCCC2)N(c2ccc(C)cc2)C1=S` as the molecule, how does the activity change, negative = inhibition read?
A: 8.69% (inactive)

Q: Which activity change, negative = inhibition does the source give for `CC(C)N1C(=S)NC(=O)C12CCCCC2` here?
A: -18.9% (inactive)

Q: Which activity change, negative = inhibition does the source give for `O=C1NC(=S)N(Cc2ccccc2)C12CCCCC2` here?
A: 0.955% (inactive)

tested on: C. albicans CaCi-17 growth, Alamar Blue fluorescence, 48 h; assay: as above; settings: not given
Procedure, shortened: as §1

Q: For `Cc1ccc(N2C(=S)NC(=O)C23CCC3)cc1`, which AC50 is on record?
A: > 52 µM (inactive)

Q: Which AC50 does the source give for `CCOC(=O)N1C(=O)C2(CCCCC2)N(c2ccc(C(F)(F)F)cc2)C1=S` here?
A: 16.2 µM

Q: With `CCOC(=O)N1C(=O)C2(CCCCC2)N(c2cccc(C)c2)C1=S` as the molecule, how does the AC50 read?
A: 8.16 µM

Q: Which AC50 does the source give for `CCOC(=O)N1C(=O)C2(CCCCC2)N(c2ccc(C#N)cc2)C1=S` here?
A: 1.76 µM

Q: For `CCOC(=O)N1C(=O)C2(CCCCC2)N(c2ccc(-c3ccccc3)cc2)C1=S`, which AC50 is on record?
A: > 52 µM (inactive)

Q: For `COC(=O)N1C(=O)C2(CCCCC2)N(c2ccc(C)cc2)C1=S`, which AC50 is on record?
A: 17.1 µM

Q: For `CCOC(=O)N1C(=O)C2(CCCCC2)N(c2ccccc2)C1=S`, which AC50 is on record?
A: 4.15 µM

Q: With `Cc1ccc(N2C(=S)N(C)C(=O)C23CCCCC3)cc1` as the molecule, how does the AC50 read?
A: > 52 µM (inactive)

Q: For `CCOC(=O)N1C(=O)C2(CCCCC2)N(c2ccc(C)cc2)C1=S`, which AC50 is on record?
A: 8.5 µM and 9.7 µM

Q: Which AC50 does the source give for `CCOC(=O)N1C(=O)C2(CCCCC2)N(Cc2ccccc2)C1=S` here?
A: 22.8 µM

Q: Which AC50 does the source give for `CCOC(=O)N1C(=O)N(c2ccc(C)cc2)C2(CCCCC2)C1=O` here?
A: > 52 µM (inactive)

Q: With `O=C1NC(=S)N(c2ccccc2)C12CCCCC2` as the molecule, how does the AC50 read?
A: > 52 µM (inactive)

Q: With `CCOC(=O)N1C(=O)C2(CCCCC2)N(c2ccc(Cl)cc2)C1=S` as the molecule, how does the AC50 read?
A: 1.37 µM

Q: Which AC50 does the source give for `CCOC(=O)N1C(=O)C2(CCCCC2)N(c2ccc(F)cc2)C1=S` here?
A: 0.946 µM

Q: For `CCOC(=O)N1C(=O)C2(CCCCC2)N(c2ccc(C(C)(C)C)cc2)C1=S`, which AC50 is on record?
A: > 52 µM (inactive)

Q: For `CC1/C=C/C=C\C=C\C=C\C=C\C=C\C=C\C(O[C@H]2OC(C)C(O)C(N)C2O)CC2OC(O)(CC(O)CC(O)C(O)CCC(O)CC(O)CC(=O)OC(C)C(C)C1O)CC(O)C2C(=O)O` (some centres not stated), which AC50 is on record?
A: 0.0301 µM

Q: With `Cc1ccc(N2CC(=O)NC2=S)cc1` as the molecule, how does the AC50 read?
A: > 52 µM (inactive)

Q: For `CCOC(=O)N1C(=O)C2(CCCCC2)N(c2ccccc2C)C1=S`, which AC50 is on record?
A: 23.9 µM

Q: With `Cc1ccc(N2C(=S)NC(=O)C23CCOCC3)cc1` as the molecule, how does the AC50 read?
A: > 52 µM (inactive)
